Read-outs that look alike come from different tables or passages of the source.
Assays:
[1] = tested on: PC3 prostate cancer cell lines; assay: MTT cytotoxicity assay in PC3 cells; format: cell-based, human
[2] = tested on: PC3 and LNCaP prostate cancer cell lines; assay: In-vitro cytotoxicity in PC3 and LNCaP, summary statements for both lines; format: cell-based, human
In short: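 MTT colorimetric assay on human prostate cancer cells (androgen receptor-positive LNCaP, androgen receptor-negative PC3). Cells were exposed to six concentrations of test compound for 7 days, with viable cells read spectrophotometrically on days 3, 5 and 7. IC50 was taken from the day-7 read. Emetine was run in the same assay.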

[3] = pH-responsive hydrolysis to emetine in phosphate buffer, quantified by HPLC; format: physicochemical; conditions: for activation to emetine at pH 5.5: pH 5.5, over a 48 h period; for percent emetine released (hydrolysis to emetine) at pH 6.5: phosphate buffer pH 6.5, 37 °C
In short: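 Pure test compound was incubated at 37 °C in aqueous phosphate buffer at pH 5.5, 6.5 or 7.4 for 24–48 h; stability at pH 7.4 was followed up to 5 days. Samples were analysed by HPLC to quantify released emetine. Percent conversion is the percent emetine in the sample mixture.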

healthy mice = assay: In-vivo toxicity study in healthy mice; conditions: for toxicity on three-week follow-up: after 100 mg/kg iv daily for five days, studied for three weeks; for appearance of mice / percent weight loss relative to control mice: 33 mg/kg; for appearance of mice: 48 hours; for percent weight loss relative to control mice: within 48 hours of daily dosing; for percent weight change within 48 hours versus control group: 100 mg/kg; for signs of toxicity: 100 mg/kg body weight daily for five days
[4] = tested on: LNCaP prostate cancer cell lines; assay: MTT cytotoxicity assay in LNCaP cells; format: cell-based, human; conditions: 7 day, relative to compound 13
[5] = PC3, Figures 4a-f, time at which optimum IC50 is reached or pattern

CC[C@H]1CN2CCc3cc(OC)c(OC)cc3[C@@H]2C[C@@H]1C[C@@H]1c2cc(OC)c(OC)cc2CCN1C(=S)NCc1ccc(OC)cc1 [Compound 5]
progress of cytotoxicity (IC50) over day 3, 5 and 7 [1, 5]: an optimum IC50 value was obtained by day 5

CC[C@H]1CN2CCc3cc(OC)c(OC)cc3[C@@H]2C[C@@H]1C[C@@H]1c2cc(OC)c(OC)cc2CCN1C(=S)NCc1ccc(Cl)cc1 [Compound 6]
progress of cytotoxicity (IC50) over day 3, 5 and 7 [1, 5]: reach an optimum by day 3

CC[C@H]1CN2CCc3cc(OC)c(OC)cc3[C@@H]2C[C@@H]1C[C@@H]1c2cc(OC)c(OC)cc2CCN1C(=O)NCc1ccccc1 [Compound 7]
progress of cytotoxicity (IC50) over day 3, 5 and 7 [1]: reach an optimum by day 3

CC[C@H]1CN2CCc3cc(OC)c(OC)cc3[C@@H]2C[C@@H]1C[C@@H]1c2cc(OC)c(OC)cc2CCN1C(=O)NCc1ccc(OC)cc1 [Compound 8]
progress of cytotoxicity (IC50) over day 3, 5 and 7 [1]: progressive decrease in IC50 values

CC[C@H]1CN2CCc3cc(OC)c(OC)cc3[C@@H]2C[C@@H]1C[C@@H]1c2cc(OC)c(OC)cc2CCN1C(=O)NCc1ccc(Cl)cc1 [Compound 9]
progress of cytotoxicity (IC50) over day 3, 5 and 7 [1, 5]: reach an optimum by day 3

CC[C@H]1CN2CCc3cc(OC)c(OC)cc3[C@@H]2C[C@@H]1C[C@@H]1c2cc(OC)c(OC)cc2CCN1S(=O)(=O)c1ccc(OC)cc1 [Compound 12]
progress of cytotoxicity (IC50) over day 3, 5 and 7 [1]: an optimum IC50 value was obtained by day 5

CC[C@H]1CN2CCc3cc(OC)c(OC)cc3[C@@H]2C[C@@H]1C[C@@H]1c2cc(OC)c(OC)cc2CCN1C(=S)[S-].[Na+] [Compound 13]
7th day IC50 fold higher than emetine ([2]; LNCaP and PC3, 7th day, relative to emetine): about 3 fold | activation to emetine at pH 5.5 [3]: activated to emetine | percent hydrolysis to emetine at pH 5.5 ([3]; phosphate buffer pH 5.5, 37 °C, within 48 hours): about 94.5% | percent emetine released (hydrolysis to emetine) at pH 6.5 ([3]; within 48 hours): 13.2% | toxicity on three-week follow-up (healthy mice): no noticeable effect of toxicity | appearance of mice (healthy mice; iv): appeared healthy with no noticeable signs of toxicity | percent weight loss relative to control mice (healthy mice; iv): no significant difference | percent weight change within 48 hours versus control group (healthy mice; iv): very similar to that obtained for the control group | signs of toxicity (healthy mice; iv): no sign of toxicity | progress of cytotoxicity (IC50) over day 3, 5 and 7 [1, 5]: an optimum IC50 value was obtained by day 5

CC[C@H]1CN2CCc3cc(OC)c(OC)cc3[C@@H]2C[C@@H]1C[C@@H]1c2cc(OC)c(OC)cc2CCN1C(=S)SCc1ccccc1 [Compound 14]
fold increase of IC50 relative to 13 ([1]; PC3, 7 day, relative to compound 13): ~18 fold | progress of cytotoxicity (IC50) over day 3, 5 and 7 [1, 5]: progressive decrease in IC50 values | fold increase of IC50 relative to 13 [4]: about 24 fold

CC[C@H]1CN2CCc3cc(OC)c(OC)cc3[C@@H]2C[C@@H]1C[C@@H]1c2cc(OC)c(OC)cc2CCN1C(=O)OCc1ccccc1 [Compound 15]
progress of cytotoxicity (IC50) over day 3, 5 and 7 [1, 5]: progressive decrease in IC50 values

CC[C@H]1CN2CCc3cc(OC)c(OC)cc3[C@@H]2C[C@@H]1C[C@@H]1c2cc(OC)c(OC)cc2CCN1C(=O)/C=C\C(=O)O [Compound 21]
activation to emetine at pH 5.5 [3]: activated to emetine | percent emetine released (hydrolysis to emetine) at pH 6.5 ([3]; within 48 hours): about 50%

CC[C@H]1CN2CCc3cc(OC)c(OC)cc3[C@@H]2C[C@@H]1C[C@@H]1c2cc(OC)c(OC)cc2CCN1C(=O)/C=C(/C)C(=O)O [Compound 22]
activation to emetine at pH 5.5 [3]: activated to emetine | percent emetine released (hydrolysis to emetine) at pH 6.5 ([3]; within 48 hours): ~80%

CC[C@H]1CN2CCc3cc(OC)c(OC)cc3[C@@H]2C[C@@H]1C[C@@H]1c2cc(OC)c(OC)cc2CCN1C(=O)CCC(=O)[O-].[Na+] [Compound 24]
progress of cytotoxicity (IC50) over day 3, 5 and 7 [1]: an optimum IC50 value was obtained by day 5

CC[C@H]1CN2CCc3cc(OC)c(OC)cc3[C@@H]2C[C@@H]1C[C@@H]1c2cc(OC)c(OC)cc2CCN1C(=O)/C=C\C(=O)[O-].[Na+] [Compound 25]
activation to emetine at pH 5.5 [3]: activated to emetine

CC[C@H]1CN2CCc3cc(OC)c(OC)cc3[C@@H]2C[C@@H]1C[C@@H]1c2cc(OC)c(OC)cc2CCN1C(=O)/C=C(/C)C(=O)[O-].[Na+] [Compound 26]
activation to emetine at pH 5.5 [3]: activated to emetine | percent emetine released (hydrolysis to emetine) at pH 6.5 ([3]; within 48 hours): about 50% | toxicity on three-week follow-up (healthy mice): no noticeable effect of toxicity | percent weight change within 48 hours versus control group (healthy mice; iv): very similar to that obtained for the control group | signs of toxicity (healthy mice; iv): no sign of toxicity | progress of cytotoxicity (IC50) over day 3, 5 and 7 [1]: an optimum IC50 value was obtained by day 5

CC[C@H]1CN2CCc3cc(OC)c(OC)cc3[C@@H]2C[C@@H]1C[C@@H]1c2cc(OC)c(OC)cc2CCN1C(=O)/C=C(/CC(=O)[O-])C(=O)[O-].[Na+].[Na+] [Compound 27]
activation to emetine at pH 5.5 [3]: activated to emetine

CC[C@H]1CN2CCc3cc(OC)c(OC)cc3[C@@H]2C[C@@H]1C[C@H]1NCCc2cc(OC)c(OC)cc21.Cl.Cl [emetine, Emetine, reference compound]
IC50 ([2]; Homo sapiens, LNCaP, read-out: IC50 range of emetine): 23.7 to 32.9 nM | lethality (healthy mice; iv, 33 mg/kg body weight, within the period of study): did not kill the mice | average weight loss over a 48 hour period (healthy mice; iv, 33 mg/kg daily dosing): about 3.6% | appearance of mice (healthy mice; iv): appeared lethargic | percent weight loss relative to control mice (healthy mice; iv): about 4 | lethality (healthy mice; iv, single dose 100 mg/kg body weight, within 48 hours): killed all three mice

From PMC3654864 (Journal of medicinal chemistry, 2012)
